Compound activity (PubChem BioAssay)
TRPC4 agonist – opens the mouse TRPC4 cation channel; Q9QUQ5; HEK293 TRPC4beta/mu-opioid, Fluo4 calcium fluorescence; stronger effect = higher value; B-score at 10 µM; hit rate 0.49% among 310,000;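 active = B-score above 5 SD of library B-scores, and initial fluorescence ratio not above library mean plus 5 SD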;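 note: positive B-score marks a calcium rise read as TRPC4 activation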
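Assay system: HEK293 stable line with TRPC4beta plus mu-opioid receptor; schedule: 45 min room-temperature Fluo4 loading, 110 s read; technique: kinetic Fluo4 calcium fluorescence; evaluation: integrated baseline-normalised fluorescence ratio, converted to per-well B score; controls: buffer (low) and maximal DAMGO (high)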
TRPC6 act – mouse TRPC6 channel activation | Q61143 | HEK293-TRPC6 membrane potential dye fluorescence; stronger effect = higher value | B-score at 10 µM | hit rate 0.13% among 310,000;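 active = B-score of the integrated fluorescence ratio above library mean plus 3 SD, and starting fluorescence ratio within library mean plus 5 SD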;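 note: higher score means more depolarization so channel activation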
Target sequence (Q61143 whole entry, looked up): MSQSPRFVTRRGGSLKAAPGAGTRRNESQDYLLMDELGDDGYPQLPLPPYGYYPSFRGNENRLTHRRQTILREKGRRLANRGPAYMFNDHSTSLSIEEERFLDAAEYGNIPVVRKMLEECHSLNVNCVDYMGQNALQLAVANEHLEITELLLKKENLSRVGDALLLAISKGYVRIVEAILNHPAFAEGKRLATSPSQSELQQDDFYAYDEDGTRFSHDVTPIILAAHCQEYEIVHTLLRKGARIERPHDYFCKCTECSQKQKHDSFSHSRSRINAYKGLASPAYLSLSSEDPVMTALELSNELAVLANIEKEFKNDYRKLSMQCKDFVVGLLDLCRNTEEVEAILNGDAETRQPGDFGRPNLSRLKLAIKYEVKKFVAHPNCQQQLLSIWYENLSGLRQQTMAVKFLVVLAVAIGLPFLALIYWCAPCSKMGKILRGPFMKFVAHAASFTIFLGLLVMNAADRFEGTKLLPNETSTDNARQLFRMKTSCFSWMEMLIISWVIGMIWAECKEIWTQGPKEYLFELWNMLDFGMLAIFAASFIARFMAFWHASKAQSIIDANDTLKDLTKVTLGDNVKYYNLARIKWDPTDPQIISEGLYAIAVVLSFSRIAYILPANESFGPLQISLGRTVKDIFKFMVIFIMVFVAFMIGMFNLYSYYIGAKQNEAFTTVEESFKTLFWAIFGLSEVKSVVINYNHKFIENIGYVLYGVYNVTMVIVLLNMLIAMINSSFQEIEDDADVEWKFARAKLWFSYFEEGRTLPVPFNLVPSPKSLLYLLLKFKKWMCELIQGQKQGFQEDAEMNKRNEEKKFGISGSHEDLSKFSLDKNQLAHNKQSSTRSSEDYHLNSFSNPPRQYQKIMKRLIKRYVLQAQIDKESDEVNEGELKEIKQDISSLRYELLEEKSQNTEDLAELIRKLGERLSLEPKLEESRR
TRPC4 PAM – allosterically enhances the mouse TRPC4 cation channel | Q9QUQ5 | HEK293 TRPC4beta/mu-opioid, DAMGO EC20, Fluo-4 Ca2+ flux; stronger effect = higher value | AID 2227 | hit rate 0.42% among 310,000 | B-score at 10 µM;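 active = B-score of calcium response area above 5 SD of library B-scores, with initial fluorescence ratio within 5 SD of library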;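 note: B-score of integrated fluorescence ratio over time as area under calcium response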
TRPC4 inh – TRPC4 (mouse) channel inhibition; Q9QUQ5; HEK293 TRPC4beta/mu-opioid, DAMGO-evoked Fluo4 calcium flux; stronger effect = lower value; B-score at 10 µM; hit rate 0.39% among 300,000; AID 2247;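 active = B-score over 3 SD under the library average, no early fluorescence shift, positive overall ratio signal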
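Material: HEK293 cells with stable TRPC4beta plus mu-opioid receptor expression; probe or stimulus: DAMGO in two steps, submaximal then maximal; technique: Fluo4 calcium fluorescence by kinetic imaging, 5 s 1 Hz baseline; measure: integrated fluorescence ratio relative to baseline, converted to per-well B score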
TRPC6 inh – blocks the mouse TRPC6 cation channel. HEK293-TRPC6, membrane potential dye, ACh-evoked depolarization; stronger effect = lower value. hit rate 1.1% among 310,000. B-score at 10 µM. AID 2553;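 active = B-score under library mean minus 3 SD, initial fluorescence not abnormally high, positive integrated signal ratio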;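 note: B-score derived from integrated fluorescence ratio over the kinetic read; more negative B-score means stronger inhibition of depolarization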
DNA FID counter – counter-screen for HCV NS3 helicase inhibitors: DNA intercalator displacement | hit rate 0.17% among 290,000 | inhibition, % at 7.9 µM | DNA fluorescent intercalator displacement, fluorescence; in the data active = inhibition above about 37%;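 note: 0% = vehicle and 100% = reference compound; higher means more ethidium bromide displaced from hairpin DNA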
* hit, by the source's call; i = inactive; · = no result given. Hits are enriched below; roughly 2.3% of the tested compounds scored in any of these assays.

SMILES	TRPC4 agonist	TRPC6 act	TRPC4 PAM	TRPC4 inh	TRPC6 inh	DNA FID counter
CC(C)[C@@H]1CC[C@@H](C)c2c(-c3ccccc3)n[nH]c21	i	i	10*	i	i	-24
Cc1cccc(N2CCN(C(=O)C3(S(=O)(=O)c4ccc(Cl)cc4)CC3)CC2)c1C	i	i	19*	i	i	2
Cc1ccc(OCC(=O)NNC(=S)NC(=O)c2ccc(Br)o2)c(C)c1	69*	i	20*	-6*	i	-12
CC1(C)C2CCC1(CS(=O)(=O)NC(CC(=O)O)c1cccc(Br)c1)C(=O)C2 (configuration not stated)	i	i	i	i	i	-30
S=C(NCCc1ccccc1)Nc1ccc(Br)cn1	i	i	11*	i	i	-7
CN(CCc1ccccn1)C(=O)CC1C(=O)NCCN1Cc1ccccc1C(F)(F)F (configuration not stated)	131*	i	i	i	i	-22
c1ccc(CCNCCCOc2cccc3ccccc23)cc1	66*	i	i	i	i	32
COc1ccc(CNC(=O)Cn2cccc2C(=O)c2ccccc2)cc1	i	i	i	i	i	-17
CN1CCN(Cc2nc3c([nH]2)c(=O)[nH]c(=O)n3C)CC1	72*	i	i	i	i	-1
Cc1cc(C)c2oc(=O)cc(CN3CCC(C)CC3)c2c1	i	i	i	i	i	-16
CCOC(=O)C1(Cc2cccc(OC)c2)CCN(Cc2cnc(SC)nc2)CC1	i	i	i	-5*	i	-6
CCOC(=O)c1ccc(S(=O)(=O)N2CCN(CC(O)COc3cccc(C(C)=O)c3)CC2)cc1 (configuration not stated)	i	i	i	i	i	-19
Oc1ccc(-c2csc(-c3ccccc3)n2)cc1O	i	i	i	-6*	i	-3
Cc1cc(C)c(NC(=O)C2CCCO2)c(C)c1 (configuration not stated)	i	i	i	i	i	·
CC(C)(C)CN1CCN(CCCc2ccccc2)C(CCO)C1 (configuration not stated)	i	i	i	i	i	6
COc1ccc(-c2nc(CN3CCC(C(=O)NC4CCCC4)CC3)c(C)o2)cc1OC	101*	i	i	i	i	3
S=C(Nc1ccccc1)Nc1cc(Cl)ccc1Oc1ccccc1	i	i	i	-6*	i	0
CC(C)N1CCC(N2CCN(Cc3ccc(-c4ccccc4Cl)o3)CC2CCO)CC1 (configuration not stated)	i	i	i	i	i	53*
OCCNc1nc(Nc2ccccc2)nc(Nc2ccccc2)n1	i	i	i	i	i	-8
COc1ccc2nc(C)c(C(N)=O)cc2c1	i	i	i	i	i	2
OCCC1CN(Cc2cc(F)ccc2F)CCN1CCCc1ccccc1 (configuration not stated)	i	i	i	i	i	9
O=C(Nc1ccnn1C1CCN(C(=O)c2cccc(Cl)c2)CC1)C1CC1	i	i	i	i	i	-19
Cc1cccnc1CNC(=O)C1CCC(=O)N(CCc2cccc(F)c2)C1 (configuration not stated)	i	i	i	i	i	-17
Cc1ccc(NC(=O)Nc2cccc([N+](=O)[O-])c2)nc1	i	i	19*	i	i	3
CC12CCCCN1CCCc1c2[nH]c2ccccc12 (configuration not stated)	91*	i	i	i	i	3
SMILES	TRPC4 agonist	TRPC6 act	TRPC4 PAM	TRPC4 inh	TRPC6 inh	DNA FID counter
OCC1(CCCc2ccccc2)CCN(Cc2cc(F)ccc2F)CC1	i	i	i	-7*	i	7
O=C(O)c1ccc(Cl)cc1Nc1nc2cc(Cl)ccc2o1	i	i	i	-6*	i	15
COC(=O)[C@@]1(Cc2ccc(F)cc2)[C@H]2c3cc(C(=O)N(C)C)n(CCc4ccccn4)c3C[C@H]2CN1C(=O)c1ccccc1	143*	i	i	i	i	-58
CN(CCc1nc2ccc(Cl)cc2[nH]1)Cc1nc(CC2CC2)no1	105*	i	i	i	i	-15
CN(C)C(CNC(=O)c1cc(S(=O)(=O)N(C)c2ccccc2)ccc1Cl)c1ccccc1 (configuration not stated)	i	i	i	i	i	10
CCCOc1ccc(C(=O)NNC(=S)NC(C)=O)cc1	i	i	i	i	i	-5
CC(C)c1nc(SCc2ccccn2)c2c(=O)n(C)c(=O)n(C)c2n1	52*	i	i	i	i	-14
CN1CCN(c2ccc(CNS(=O)(=O)c3ccsc3)cc2)CC1	i	i	22*	i	i	1
Cc1ccc(NC(=S)NC(=O)c2sc3ccccc3c2Cl)c(C(=O)O)c1	i	i	i	-6*	i	-2
CN(CC(=O)NC1CCCc2ccccc21)C1CCCCC1 (configuration not stated)	i	i	i	-5*	i	0
O=S(=O)(Nc1cccc2ccccc12)c1cccs1	i	i	i	i	i	-8
CC(NC(=O)c1ccco1)C(c1cccs1)N1CCN(c2ccccc2)CC1 (configuration not stated)	i	i	i	-6*	i	-22
CN(C)C(CNc1ncnc2sccc12)c1cccs1 (configuration not stated)	70*	i	i	i	i	8
CCOC(=O)c1c(NC(=O)c2ccc(C)cc2)sc2c1CC(C)(C)OC2	i	i	i	i	i	-3
CCn1c(=O)c2cc(C(=O)N(C)c3ccc(OC)cc3OC)sc2c2ccccc21	i	i	i	i	i	-27
CC(=O)Nc1ccccc1OCC(=O)NCCC1=CCCCC1	i	i	i	i	i	-14
CCNC(=O)N1c2ccc(OCC)cc2C(C)=CC1(C)C	i	i	i	-7*	i	-6
Cc1c(C(=O)OCCOc2ccc(Br)cc2)sc(=S)n1C	i	i	11*	i	i	3
O=C(C[N+]1(CC#Cc2ccccc2)CCCCC1)c1ccc(Cl)cc1	i	i	i	-6*	i	-11
CCc1ccc2nc3nc(C)cc(C)c3c(N)c2c1	i	i	i	-6*	i	12
Cc1ccccc1C1c2[nH]c3ccccc3c2C[C@H]2C(=O)N(C3CCN(Cc4ccccc4)CC3)CC(=O)N12 (some centres not stated)	48*	i	i	i	i	10
O=C(COC(=O)c1ccccc1NCCO)NCc1cccs1	i	i	i	i	i	·
